ChEMBL document CHEMBL2169781, “Discovery and biological evaluation of a novel class of dual microsomal prostaglandin E2 synthase-1/5-lipoxygenase inhibitors based on 2-[(4,6-diphenethoxypyrimidin-2-yl)thio]hexanoic acid” (J Med Chem, 2011)
Activity calls are given as the source filed them. The calls are words filed in the database; no cut-off is given here.

Tests used:
[1] = target: T1, Polyunsaturated fatty acid 5-lipoxygenase (Homo sapiens) (UniProt P09917); test: Selectivity ratio of IC50 for human recombinant 5-lipoxygenase in cell-free system to IC50 for 5-lipoxygenase-mediated 5(S)-H(p)ETE formation in A23187-stimulated PMNL
T1 sequence (whole entry): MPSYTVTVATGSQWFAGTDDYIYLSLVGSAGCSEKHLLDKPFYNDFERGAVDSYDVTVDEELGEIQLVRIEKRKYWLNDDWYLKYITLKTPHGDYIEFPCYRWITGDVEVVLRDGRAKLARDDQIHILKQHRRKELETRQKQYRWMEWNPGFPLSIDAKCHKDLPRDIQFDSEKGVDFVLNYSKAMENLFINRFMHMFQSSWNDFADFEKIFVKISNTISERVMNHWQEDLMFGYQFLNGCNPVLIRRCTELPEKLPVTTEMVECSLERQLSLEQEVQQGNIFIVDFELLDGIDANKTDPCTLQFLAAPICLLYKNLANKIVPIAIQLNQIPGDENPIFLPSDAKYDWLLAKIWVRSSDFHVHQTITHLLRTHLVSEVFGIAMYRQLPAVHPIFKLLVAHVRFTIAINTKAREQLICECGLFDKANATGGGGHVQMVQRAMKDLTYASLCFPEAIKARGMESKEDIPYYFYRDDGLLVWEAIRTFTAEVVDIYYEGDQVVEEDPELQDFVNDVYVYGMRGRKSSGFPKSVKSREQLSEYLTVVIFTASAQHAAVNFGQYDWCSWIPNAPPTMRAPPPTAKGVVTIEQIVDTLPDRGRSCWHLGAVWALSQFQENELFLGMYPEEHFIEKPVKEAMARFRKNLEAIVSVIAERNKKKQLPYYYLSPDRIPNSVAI

[2] = Cytotoxicity in human polymorphonuclear leukocytes assessed as cell viability at 10 uM after 30 mins by MTT assay
[3] = target: T2, Polyunsaturated fatty acid 5-lipoxygenase (Homo sapiens, UniProt P09917); test: Inhibition of 5-lipoxygenase-mediated 5(S)-H(p)ETE formation in A23187-stimulated human PMNL incubated 10 mins prior to A23187 challenge
T2 sequence (P09917 whole entry): T1 sequence (whole entry)

Prostaglandin E synthase = target: T3, Prostaglandin E synthase (Homo sapiens, UniProt O14684); test: Inhibition of mPGES-1 in human IL-1beta-stimulated A549 cell microsomes assessed as reduction of PGE2 formation from PGH2 after 15 mins by RP-HPLC analysis; parameters: species or system Microsome
T3 sequence (O14684 whole entry): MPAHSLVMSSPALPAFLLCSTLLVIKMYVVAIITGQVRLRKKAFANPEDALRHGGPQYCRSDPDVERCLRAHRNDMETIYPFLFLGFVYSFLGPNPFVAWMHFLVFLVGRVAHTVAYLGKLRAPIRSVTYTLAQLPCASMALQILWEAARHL
Outline: (§1)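 A549 cells in DMEM with 2% FCS for 16 h, induced with IL-1β (1 ng/mL) for 72 h, homogenized. Microsomal pellet (174 000 × g) diluted in 0.1 M potassium phosphate pH 7.4 with 2.5 mM glutathione, given compound or DMSO for 15 min. PGH₂ added (20 μM final), 1 min at 4 °C, stopped with FeCl₂/citric acid. PGE₂ by SPE and RP-HPLC (UV 195 nm), 11β-PGE₂ internal standard. Tested up to 10 μM; IC₅₀ reported only above 50% inhibition at 10 μM.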

[4] = target: Prostaglandin G/H synthase 2 (Homo sapiens) (UniProt P35354); test: Inhibition of human recombinant COX-2 mediated formation of 12-HHT from arachidonic acid assessed as remaining activity at 10 uM after 5 mins by HPLC analysis
[5] = target: Prostaglandin G/H synthase 1 (Ovis aries) (UniProt P05979); test: Inhibition of ovine COX-1 mediated formation of 12-HHT from arachidonic acid assessed as remaining activity at 10 uM after 5 mins by HPLC analysis
[6] = target: T2, Polyunsaturated fatty acid 5-lipoxygenase; test: Inhibition of human recombinant 5-lipoxygenase-mediated product formation from arachidonic acid after 5 to 10 mins by HPLC analysis
Outline: (§2)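 Human 5-LO expressed in E. coli BL21 (pT3-5LO) at 37 °C, purified and used at once. Enzyme (0.5 μg/mL in PBS/EDTA with 1 mM ATP) preincubated with compound 5–10 min at 4 °C, prewarmed 30 s at 37 °C, started with 2 mM CaCl₂ + 20 μM AA (±1 μM 13(S)-HpODE), 10 min at 37 °C, stopped with cold methanol, products by HPLC.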

[7] = target: T1, Polyunsaturated fatty acid 5-lipoxygenase (Homo sapiens); test: Inhibition of human recombinant 5-lipoxygenase-mediated product formation from arachidonic acid assessed as remaining activity at 1 uM after 5 to 10 mins by HPLC analysis
Outline: as §2

[8] = test system: Radical scavenging activity; test: Antioxidant activity assessed as DPPH radical scavenging activity at 100 uM; format: functional
Outline: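 Non-enzymatic radical scavenging test: reduction of 1,1-diphenyl-2-picrylhydrazyl (DPPH) measured with test compound up to 100 μM; ascorbic acid and L-cysteine run as reference reductants.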

[9] = target: T4, Prostaglandin E synthase (Homo sapiens) (UniProt O14684); test: Inhibition of mPGES-1 in human IL-1beta-stimulated A549 cell microsomes assessed as residual activity by measuring reduction of PGE2 formation from PGH2 at 10 uM after 15 mins by RP-HPLC analysis; conditions: Microsome
T4 sequence (whole entry): T3 sequence (O14684 whole entry)
Outline: as §1

[10] = target: T1, Polyunsaturated fatty acid 5-lipoxygenase (Homo sapiens); test: Inhibition of human recombinant 5-lipoxygenase-mediated product formation from arachidonic acid assessed as remaining activity at 10 uM after 5 to 10 mins by HPLC analysis
Outline: as §2

[11] = target: T5, Polyunsaturated fatty acid lipoxygenase ALOX15 (Homo sapiens) (UniProt P16050); test: Inhibition of 15-lipoxygenase in A23187-stimulated human PMNL assessed as reduction of 15(S)-H(P)ETE formation preincubated 15 mins by RP-HPLC analysis in presence of exogenous arachidonic acid
T5 sequence (whole entry): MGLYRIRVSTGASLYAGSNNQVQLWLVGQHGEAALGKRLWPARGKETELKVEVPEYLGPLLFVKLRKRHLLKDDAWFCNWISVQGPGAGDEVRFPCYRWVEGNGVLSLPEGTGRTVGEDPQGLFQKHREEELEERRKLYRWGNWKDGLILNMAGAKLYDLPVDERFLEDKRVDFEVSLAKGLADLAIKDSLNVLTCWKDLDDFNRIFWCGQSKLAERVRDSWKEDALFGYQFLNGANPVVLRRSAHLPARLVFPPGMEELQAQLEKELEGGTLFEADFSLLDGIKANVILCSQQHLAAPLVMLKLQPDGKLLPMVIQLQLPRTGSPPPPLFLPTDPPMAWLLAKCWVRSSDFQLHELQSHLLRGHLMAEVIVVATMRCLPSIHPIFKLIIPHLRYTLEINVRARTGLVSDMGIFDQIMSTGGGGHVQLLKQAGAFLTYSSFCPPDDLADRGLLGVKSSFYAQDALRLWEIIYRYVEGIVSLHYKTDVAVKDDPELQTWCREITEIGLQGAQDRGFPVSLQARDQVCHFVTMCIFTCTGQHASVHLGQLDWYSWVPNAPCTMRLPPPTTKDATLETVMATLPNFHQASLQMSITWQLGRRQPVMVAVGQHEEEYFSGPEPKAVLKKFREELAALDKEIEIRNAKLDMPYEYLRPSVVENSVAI
Outline: (§3)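 Freshly isolated human PMNL (5 × 10⁶/mL in PBS pH 7.4 with 1 mg/mL glucose and 1 mM CaCl₂) preincubated with compound 15 min at 37 °C, then stimulated with 2.5 μM A23187 plus exogenous AA for 10 min at 37 °C. Stopped with methanol, PGB₁ added as internal standard, extracted, HPLC: 15(S)-H(p)ETE taken as 15-LO product, 12(S)-H(p)ETE as 12-LO product (platelet-type 12-LO from PMNL-adherent platelets).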

[12] = target: T6, Polyunsaturated fatty acid lipoxygenase ALOX12 (Homo sapiens) (UniProt P18054); test: Inhibition of 12-lipoxygenase in A23187-stimulated human PMNL assessed as reduction of 12(S)-H(P)ETE formation preincubated 15 mins by RP-HPLC analysis in presence of exogenous arachidonic acid
T6 sequence (whole entry): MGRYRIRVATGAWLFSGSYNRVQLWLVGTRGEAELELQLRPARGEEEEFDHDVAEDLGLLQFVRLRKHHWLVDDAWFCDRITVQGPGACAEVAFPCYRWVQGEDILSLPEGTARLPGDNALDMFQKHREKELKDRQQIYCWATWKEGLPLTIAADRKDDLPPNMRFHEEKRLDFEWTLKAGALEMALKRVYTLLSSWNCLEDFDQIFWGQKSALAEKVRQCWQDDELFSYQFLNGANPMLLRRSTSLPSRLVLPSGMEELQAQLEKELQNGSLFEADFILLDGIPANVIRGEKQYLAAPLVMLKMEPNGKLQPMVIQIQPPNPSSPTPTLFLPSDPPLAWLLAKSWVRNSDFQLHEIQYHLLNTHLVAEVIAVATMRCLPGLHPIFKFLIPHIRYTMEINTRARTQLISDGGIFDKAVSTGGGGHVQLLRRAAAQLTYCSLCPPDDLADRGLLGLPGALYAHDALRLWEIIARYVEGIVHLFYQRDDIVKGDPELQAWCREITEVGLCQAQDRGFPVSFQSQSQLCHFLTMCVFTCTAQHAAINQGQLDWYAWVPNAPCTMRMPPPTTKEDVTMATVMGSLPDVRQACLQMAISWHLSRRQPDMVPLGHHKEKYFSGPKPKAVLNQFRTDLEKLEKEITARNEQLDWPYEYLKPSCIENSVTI
Outline: as §3

[13] = target: T6, Polyunsaturated fatty acid lipoxygenase ALOX12 (Homo sapiens); test: Inhibition of 12-lipoxygenase in A23187-stimulated human PMNL assessed as reduction of 12(S)-H(P)ETE formation up to 10 uM preincubated 15 mins by RP-HPLC analysis in presence of exogenous arachidonic acid
Outline: as §3

[14] = target: T5, Polyunsaturated fatty acid lipoxygenase ALOX15 (Homo sapiens); test: Inhibition of 15-lipoxygenase in A23187-stimulated human PMNL assessed as reduction of 15(S)-H(P)ETE formation up to 10 uM preincubated 15 mins by RP-HPLC analysis in presence of exogenous arachidonic acid
Outline: as §3

[15] = target: T2, Polyunsaturated fatty acid 5-lipoxygenase; test: Inhibition of 5-lipoxygenase in human PMNL S100 supernatant assessed as inhibition of enzyme product formation preincubated for 5 to 10 mins before arachidonic acid addition by HPLC analysis
Outline: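 PMNL (5 × 10⁶/mL in PBS/1 mM EDTA) sonicated, centrifuged 100 000 × g for 1 h at 4 °C. S100 diluted in PBS/EDTA with 1 mM ATP, ±1 mM DTT, and preincubated with compound or 0.3% DMSO 5–10 min at 4 °C. Prewarmed 30 s at 37 °C, started with 2 mM CaCl₂ + 20 μM AA, 10 min at 37 °C, stopped with cold methanol, 5-LO products by HPLC.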

[16] = target: T2, Polyunsaturated fatty acid 5-lipoxygenase; test: Inhibition of 5-lipoxygenase-mediated 5(S)-H(p)ETE formation in fMLP-stimulated human PMNL incubated 10 mins prior to fMLP challenge

| Structure (SMILES) | Ratio IC50 [1] | IC50 [3] [µM] | IC50 (Prostaglandin E synthase) [µM] | Activity [4] [%] | Activity [5] [%] | IC50 [6] [µM] | Activity [9] [%] | Activity [10] [%] | Activity [2] | other results |
| --- | --- | --- | --- | --- | --- | --- | --- | --- | --- | --- |
| CCCCC(Oc1cc(OCCc2ccccc2)cc(OCCc2ccccc2)c1)C(=O)O (stereo not given) | > 20 | 0.6 | 3.4 | 92.5 | 71.6 | > 10 |  |  | Non-toxic |  |
| CC(C)c1ccc2c(c1)c(SC(C)(C)C)c(CC(C)(C)C(=O)O)n2Cc1ccc(Cl)cc1 |  |  |  |  |  |  |  |  |  | inhibition [7]: inactive |
| O=C1O[C@H]([C@@H](O)CO)C(O)=C1O |  |  |  |  |  |  |  |  |  | Activity [8]: Active |
| N[C@@H](CS)C(=O)O |  |  |  |  |  |  |  |  |  | Activity [8]: Active |
| Cc1ccc(-c2cc(C(F)(F)F)nn2-c2ccc(S(N)(=O)=O)cc2)cc1 |  |  |  |  |  |  |  |  |  | inhibition [11]: inactive; inhibition [12]: inactive |
| CCCCCCC(Sc1nc(OCCc2ccccc2)cc(OCCc2ccccc2)n1)C(=O)O (stereo not given) |  |  | 2 |  |  | 2.8 |  |  |  | Activity [8]: inactive; inhibition [13]: inactive; inhibition [14]: inactive; IC50 [15]: 12.5 µM; IC50 [16]: 0.4 µM |

Further lines, with some results ahead:

| Ratio IC50 [1] | IC50 [3] [µM] | IC50 (Prostaglandin E synthase) [µM] | Activity [4] [%] | Activity [5] [%] | IC50 [6] [µM] | Activity [9] [%] | Activity [10] [%] | Structure (SMILES) | Activity [2] | other results |
| --- | --- | --- | --- | --- | --- | --- | --- | --- | --- | --- |
| > 20 | 0.3 | > 10 |  |  | 7 | 63.7 |  | CCCCC(Sc1nc(OCCc2ccc(OC)cc2)cc(OCCc2ccc(OC)cc2)n1)C(=O)O (stereo not given) |  |  |
| > 20 | 0.5 | > 10 |  |  | > 10 | 88.3 | 56.4 | CCCCC(Sc1nc(OCCc2ccc(OC(F)(F)F)cc2)cc(OCCc2ccc(OC(F)(F)F)cc2)n1)C(=O)O (stereo not given) |  |  |
| > 20 | 0.4 | > 10 | 106 | 92.3 | 10 | 74 | 55.5 | CCCC/C(=C\c1cc(OCCC2CCCCC2)ccc1OCc1ccc(C(F)(F)F)cc1)C(=O)O | Non-toxic |  |
|  |  | > 10 | 110 | 99.1 | > 10 | 90.1 | 85.6 | CCCCC(Cc1ccc(OCCc2ccccc2)cc1OCCc1ccccc1)C(=O)O (stereo not given) | Non-toxic | IC50 [16]: > 10 µM |
| > 20 | 0.3 | 3.5 | 102 | 81 | > 10 |  | 55.6 | CCCC/C(=C\c1cc(OCCc2ccc(C(F)(F)F)cc2)ccc1OCCc1ccc(C(F)(F)F)cc1)C(=O)O | Non-toxic |  |
